Reference: ChEMBL document CHEMBL1122226, “6-Aryl-4,5-dihydro-3(2H)-pyridazinones. A new class of compounds with platelet aggregation inhibiting and hypotensive activities” (J Med Chem, 1983)
Values after ≈ are worked out from the molar mass of the structure shown.

What was measured:
Rattus norvegicus [1] = assay: Activity relative to dihydralazine for in vitro hypotensive activity in anesthetized rats; assay type: functional; settings: in the assay text read “in vivo” for “in vitro”
In short: (§1)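 Male Sprague-Dawley rats, 230-280 g, urethane-anesthetized (ip); carotid arterial pressure recorded continuously by pressure transducer. Compounds given ip at 2 mL/kg. ED20, dose lowering mean carotid pressure by 20%, from log dose–effect regression; dihydralazine as reference.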

Homo sapiens [2] = organism: Homo sapiens; assay: Relative activity (compared to acetylsalicylic acid) for in vitro inhibition of collagen-induced human platelet aggregation; assay type: functional
Homo sapiens [3] = organism: Homo sapiens; assay: In vitro inhibition of ADP-induced human platelet aggregation; assay type: functional; settings: Homo sapiens; read-out: EC50
In short: (§2)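 Human venous blood citrated with 10% v/v sodium citrate (3.8%); platelet-rich plasma spun at 300g, 10 min, 4 °C, used within 2 h. Compound in Me2SO (1% final) preincubated 10 min at room temperature; aggregation triggered by collagen 0.02 mg/mL final or ADP 0.85 μg/mL final; maximum rate read in Born aggregometer. EC50 from log dose–effect regression with 95% confidence limits.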

Rattus norvegicus [4] = assay: In vitro hypotensive activity in anesthetized rats after intraperitoneal administration.; assay type: functional; settings: ip, in the assay text read “In vivo” for “In vitro”; in short: as §1
Homo sapiens [5] = organism: Homo sapiens; assay: In vitro inhibition of collagen-induced human platelet aggregation.; assay type: functional, organism-based; settings: Homo sapiens; read-out: EC50; in short: as §2
[6] = In vitro inhibition of collagen induced aggregation of human plateles and the ratio of ED33 to EC50 was reported; assay type: functional
In short: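 Ratio of oral ED33 (male Sprague-Dawley rats, 3 per dose, blood taken 1 h post-dose, collagen-triggered aggregation) to in vitro EC50 (human citrated platelet-rich plasma, 10 min room-temperature preincubation in 1% Me2SO, collagen 0.02 mg/mL final, regression-derived).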

Rattus norvegicus [7] = assay: Ex vivo inhibition of collagen-induced rat platelet aggregation after peroral administration; assay type: functional; settings: po
In short: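 Male Sprague-Dawley rats, 200-250 g, dosed orally, three rats per dose. Blood drawn by heart puncture under ether 1 h post-dose; platelet-rich plasma prepared by centrifugation; aggregation induced with collagen 0.02 mg/mL final, maximum rate read in Born aggregometer.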

Rattus norvegicus [8] = organism: Rattus norvegicus; assay: Relative activity in rats based on acetylsalicylic acid; assay type: functional

| Structure (SMILES) | Relative activity (Rattus norvegicus [1]) | Relative activity (Homo sapiens [2]) | EC50 (Homo sapiens [3]) | ED20 (Rattus norvegicus [4]) | EC50 (Homo sapiens [5]) | Ratio [6] | ED33 (Rattus norvegicus [7]) | Relative activity (Rattus norvegicus [8]) |
| --- | --- | --- | --- | --- | --- | --- | --- | --- |
| CCC(Cl)C(=O)Nc1ccc(C2=NNC(=O)CC2)cc1 (stereo unspecified) | 0.91 | 156 | 1.47 µg/mL (≈ 5 µM) | 0.37 mg/kg | 3.16 µg/mL (≈ 10.8 µM) | – | – | – |
| CCC(=O)Nc1ccc(C2=NNC(=O)CC2)cc1 | 5.63 | 668 | 0.64 µg/mL (≈ 2.61 µM) | 0.06 mg/kg | 0.74 µg/mL (≈ 3.02 µM) | 56.3 | 41.6 mg/kg | 5.6 |
| CC(=O)Nc1cccc(C2=NNC(=O)CC2)c1 | <0.34 | <11 | > 46.4 µg/mL | > 1 mg/kg | > 46.4 µg/mL | – | – | – |
| Nc1ccc(C2=NNC(=O)CC2)cc1 | 1.88 | 33 | 46.4 µg/mL (≈ 245 µM) | 0.18 mg/kg | 14.8 µg/mL (≈ 78.2 µM) | – | – | – |
| C=CCNCC(=O)Nc1ccc(C2=NNC(=O)CC2)cc1.Cl | <0.34 | ~107 | ~21.5 µg/mL | > 1 mg/kg | ~4.64 µg/mL | – | – | – |
| CC(Cl)CC(=O)Nc1ccc(C2=NNC(=O)CC2C)cc1 (stereo unspecified) | 1.81 | 150 | 4.78 µg/mL (≈ 15.5 µM) | 0.187 mg/kg | 3.29 µg/mL (≈ 10.7 µM) | – | – | – |
| O=C1CCC(c2ccc(NC(=O)CCl)cc2)=NN1 | 0.91 | 1976 | 0.39 µg/mL (≈ 1.47 µM) | 0.37 mg/kg | – | 62.8 | 15.7 mg/kg | 14.8 |
| CC(Cl)C(=O)Nc1ccc(C2=NNC(=O)C(C)C2)cc1 (stereo unspecified) | <0.34 | 15 | 32.9 µg/mL (≈ 112 µM) | > 1 mg/kg | 33.8 µg/mL (≈ 115 µM) | – | – | – |
| CC1CC(c2ccc(NC(=O)CCl)cc2)=NNC1=O (stereo unspecified) | <0.34 | 78 | 21.9 µg/mL (≈ 78.3 µM) | > 1 mg/kg | 6.31 µg/mL (≈ 22.6 µM) | – | – | – |
| CC1CC(=O)NN=C1c1ccc(NC(=O)CCl)cc1 (stereo unspecified) | 2.25 | – | 0.15 µg/mL (≈ 0.536 µM) | 0.15 mg/kg | – | 111 | 12.2 mg/kg | 19.1 |
| CC(C)(CCl)C(=O)Nc1ccc(C2=NNC(=O)CC2)cc1 | <0.34 | 54 | 11.4 µg/mL (≈ 37 µM) | > 1 mg/kg | 9.24 µg/mL (≈ 30 µM) | – | – | – |
